Converted amounts (≈) assume the structure as drawn. The source made the active and inactive calls. The calls are words filed in the database; no cut-off is given here.
Key:
Entamoeba histolytica = assay: Antimicrobial activity against Entamoeba histolytica HM1 IMSS trophozoites after 48 hrs; format: functional, organism-based; details: 60 h, in the assay text read “60 hrs” for “48 hrs”
In short: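 Trophozoites were grown axenically in TYI-S-33 with 10% bovine adult serum and seeded at ~10^4 cells/well. Compound (range up to 10 µM) was added to 48-h log-phase cultures, then incubated 60 h at 37°C under anaerobic conditions. Viability was read by CellTiter-Glo luminescence. EC50 came from quadruplicate wells in two independent experiments.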

[1] = system: Trypanosoma brucei brucei; assay: Antimicrobial activity against Trypanosoma brucei brucei clone 427-221a after 48 hrs; format: functional, organism-based
In short: (§1)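 Bloodstream-form T. b. brucei in Baltz medium (~10^4/ml) and HL-60 cells in RPMI 1640 (~10^5/ml), both with 16.7% FBS, were exposed 48 h at 37°C in 5% CO2 to compound up to 10 µM in 1% final DMSO. Live cells were hemocytometer-counted, by motility (trypanosomes) or trypan blue exclusion (HL-60). EC50 was taken by regression versus DMSO cultures from three experiments. MIC was the lowest fully lethal concentration, judged microscopically.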

Trichomonas vaginalis [2] = assay: Antimicrobial activity against Trichomonas vaginalis G3 assessed as parasite death at 10 uM after 24 hrs; format: functional
In short: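 G3 strain grown in Diamond's medium at 37°C. Assay culture set up as 0.5 ml dense culture diluted into 5.0 ml complete medium. Compound at a final 10 µM for 24 h at 37°C. Motile cells counted by hemocytometer. Result is percent dead parasites relative to DMSO-treated cultures, from five separate experiments. Controls were untreated, DMSO and metronidazole.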

[3] = (§2) Cytotoxicity against human HL60 cells; format: cell-based, HL-60; details: human, HL-60 cells; read-out: MIC; in short: as §1
HL-60 = assay: as §2; format: cell-based; details: Homo sapiens, HL-60; in short: as §1
Leishmania donovani = assay: Antileishmanial activity against Leishmania donovani MHOM/SD/00/1S-2D promastigotes assessed as parasite death at 10 uM after 72 hrs; format: functional
In short: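 Promastigotes seeded at 1.5 x 10^5 cells/ml in medium 199 with 10% heat-inactivated FBS. Compound added at a final 10 µM, in triplicate, in sealed flasks at 27°C for up to 7 days. Aliquots taken daily and viability read by CellTiter-Glo luminescence. Result given as percent reduction in viability relative to DMSO-treated cultures. Controls were K11777 or amphotericin B at 10 µM.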

Plasmodium falciparum [4] = assay: Antimicrobial activity against chloroquine-resistant Plasmodium falciparum W2 after 72 hrs; format: functional, organism-based; details: W2, 72 h
Leishmania major [5] = assay: Antileishmanial activity against Leishmania major MHOM/IL/81/FE/BNI amastigotes after 48 hrs; format: functional, organism-based
In short: (§3)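 Peritoneal macrophages from BALB/c mice (6-8 wk) adhered 2 h at 37°C, infected 24 h with stationary-phase L. major promastigotes at 10:1 parasite:macrophage, washed, then exposed 48 h to compound at 0.0001 to 10 µM. Intracellular amastigotes stained with acridine orange/ethidium bromide and counted by fluorescence microscopy; percent amastigotes cleared versus DMSO-treated cultures; three repeats.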

[6] = Selectivity index, ratio of MIC for HL60 cells to MIC for Trypanosoma brucei brucei clone 427-221a; format: functional, HL-60; in short: as §1
Plasmodium falciparum [7] = assay: Antimicrobial activity against chloroquine-sensitive Plasmodium falciparum 3D7 after 72 hrs; format: functional, organism-based; details: 3D7, 72 h
[8] = Selectivity index, ratio of EC50 for HL60 cells to EC50 for Trypanosoma brucei brucei clone 427-221a; format: functional, HL-60; in short: as §1
Schistosoma mansoni [9] = assay: Antimicrobial activity against Schistosoma mansoni assessed as worm vitality at 6 uM after 4 hrs; format: functional, organism-based
In short: (§4)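 20-day-old worms were obtained by perfusion of BALB/c mice infected with 200 cercariae. About 20 worms/well were kept in Basch 169 with 10% bovine calf serum, preincubated 24 h at 37°C in 5% CO2, then exposed to 1, 3 or 6 µM. Vitality (feeding, flexing, gut peristalsis; death = nonmotile, shrunken, dark) was scored at 4 and 18 h in two experiments.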

[10] = Cytotoxicity against BALB/c mouse peritoneal macrophages at 10 uM after 48 hrs hrs; format: cell-based; details: macrophage
J774 = assay: Cytotoxicity against mouse J774 cells; format: cell-based
MRC5 = assay: Toxicity against human MRC5 cells at 3.13 uM; format: cell-based; details: mrc5, 3.13 µM
[11] = system: Trypanosoma brucei brucei; assay: Antimicrobial activity against Trypanosoma brucei brucei clone 427-221a at 1.56 uM; format: functional
Plasmodium falciparum [12] = assay: Antimalarial activity against chloroquine-resistant Plasmodium falciparum FcB1R after 72 hrs; format: functional, organism-based
Schistosoma mansoni [13] = assay: Antimicrobial activity against Schistosoma mansoni assessed as worm vitality at 3 uM after 4 hrs; format: functional, organism-based; in short: as §4
[14] = Cytotoxicity against BALB/c mouse peritoneal macrophages at 1 uM after 48 hrs hrs; format: cell-based; details: macrophage
Leishmania major [15] = assay: Antileishmanial activity against Leishmania major MHOM/IL/81/FE/BNI amastigotes after 48 hrs at 1 uM; format: functional, organism-based; in short: as §3
Trichomonas vaginalis [16] = assay: Antimicrobial activity against Trichomonas vaginalis G3 assessed as parasite death at 1 uM after 24 hrs; format: functional

Compound | EC50 (Entamoeba histolytica) [nM] | EC50 [1] [nM] | MIC [1] [µM] | Activity (Trichomonas vaginalis [2]) [%] | MCC [3] [µM] | EC50 (HL-60) [nM] | Activity (Leishmania donovani) [%] | EC50 (Plasmodium falciparum [4]) [nM] | EC50 (Leishmania major [5]) [nM] | Ratio [6] | EC50 (Plasmodium falciparum [7]) [nM] | Ratio EC50 [8] | Activity (Schistosoma mansoni [9]) | Activity [10] | Activity (Schistosoma mansoni [13]) | Activity [14] | Activity (Leishmania major [15]) | also measured
COc1ccc2nc3cc(Cl)ccc3c(NCCCNCCCNCCCNc3c4ccc(Cl)cc4nc4ccc(OC)cc34)c2c1 | 5000 | 1.4 | 1 (≈ 0.672 µg/mL) | 0 | 10 | 142 | 73 | 147 | 3000 | 10 | 121 | 98 | Active | – | – | – | – | –
COc1ccc2nc3cc(Cl)ccc3c(NCCCCNCCCNc3c4ccc(Cl)cc4nc4ccc(OC)cc34)c2c1 | 5000 | 0.7 | 1 (≈ 0.629 µg/mL) | 3 | 10 | 144 | 96 | 135 | 800 | 10 | 62 | 209 | Active | Toxic | Active | – | – | Activity (J774): Toxic; Activity (MRC5): 100%; Activity [11]: 100%; EC50 (Plasmodium falciparum [12]): 61 nM
COc1ccc2nc3cc(Cl)ccc3c(NCCCN(C)CCCNc3c4ccc(Cl)cc4nc4ccc(OC)cc34)c2c1 | 500 | 0.9 | 0.1 (≈ 0.0629 µg/mL) | 92 | 10 | 1180 | 99 | 1080 | 6000 | 100 | 790 | 1326 | Active | – | Active | – | – | –
COc1ccc2nc3cc(Cl)ccc3c(NCCOCCOCCNc3c4ccc(Cl)cc4nc4ccc(OC)cc34)c2c1 | 5000 | 5.8 | 1 (≈ 0.632 µg/mL) | 75 | 10 | 3040 | 96 | 74 | – | 10 | 61 | 524 | – | Toxic | – | Toxic | inactive | –
Cc1ncc([N+](=O)[O-])n1CCO [METRONIDAZOLE] | 2000 | – | – | – | – | – | – | – | – | – | – | – | – | – | – | – | – | Activity (Trichomonas vaginalis [16]): 100%
COc1ccc2nc3cc(Cl)ccc3c(NCCNCCCNCCNc3c4ccc(Cl)cc4nc4ccc(OC)cc34)c2c1 | 5000 | 1.3 | 1 (≈ 0.644 µg/mL) | 75 | 1 | 120 | 99 | 136 | – | 1 | 105 | 91 | Active | Toxic | Active | Toxic | inactive | –
COc1ccc2nc3cc(Cl)ccc3c(NCCCCN(CCCNc3c4ccc(Cl)cc4nc4ccc(OC)cc34)C(=O)[C@H](C)N)c2c1 | 5000 | 0.9 | 1 (≈ 0.7 µg/mL) | 80 | 10 | 225 | 93 | 303 | – | 10 | 310 | 242 | – | Toxic | – | Toxic | inactive | –
COc1ccc2nc3cc(Cl)ccc3c(NCCCCN(CCCNc3c4ccc(Cl)cc4nc4ccc(OC)cc34)C(=O)CNC(=O)[C@H](C)N)c2c1 | 5000 | 6.4 | 10 (≈ 7.57 µg/mL) | 0 | > 10 | 491 | 16 | 823 | 700 | >1 | 716 | 77 | – | Toxic | – | – | – | –
COc1ccc2nc3cc(Cl)ccc3c(NCCCCNCCCCCNCCCNc3c4ccc(Cl)cc4nc4ccc(OC)cc34)c2c1 | 5000 | 1.9 | 1 (≈ 0.714 µg/mL) | 66 | 10 | 270 | 98 | 129 | 600 | 10 | 125 | 140 | Active | Toxic | – | – | – | –
COc1ccc2nc3cc(Cl)ccc3c(NCCCNCCCNc3c4ccc(Cl)cc4nc4ccc(OC)cc34)c2c1 | 5000 | 1.1 | 1 (≈ 0.615 µg/mL) | 23 | 10 | 244 | 95 | 180 | – | 10 | 127 | 214 | Active | Toxic | Active | Toxic | inactive | Activity (MRC5): 100%; Activity [11]: 100%; EC50 (Plasmodium falciparum [12]): 55 nM

Source: ChEMBL document CHEMBL1143811, “Bis-acridines as lead antiparasitic agents: structure-activity analysis of a discrete compound library in vitro” (Antimicrob Agents Chemother, 2007)
